Reference: ChEMBL document CHEMBL1123886 (J Med Chem, 1987)
Active and inactive are the calls of the source. No cut-off for these calls is given here.

Assays:
P388 [1] = test: Optimal dose required to inhibit the P388 intraperitoneally; type: functional, Mus musculus
How it was run: (§1)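 Groups of 6. Optimal dose is in mg/kg per day. ILSmax is the % lifespan increase over untreated tumor-bearing controls at the optimal dose; above 20% counted significant. Cures are 50-day survivors.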

Nucleic Acid = test: Binding constant (1/M) to poly[d(A-T)] by ethidium bromide displacement; type: nucleic-acid assay
[2] = Lipophilicity (Rm).; type: physicochemical
[3] = The compound was evaluated for its acid dissociation constant; type: ADME
P388/ADR [4] = test: Optimal dose required to inhibit the P388/ADR cells in vivo after intraperitoneal administration.; type: functional, Mus musculus; set-up: unit: mg/kg/day
poly[d(A-T)] = test: Binding constant for poly[d(A-T)] by ethidium bromide displacement
P388/ADR [5] = test: Percent increase in life span, of the drug-treated tumor-bearing animals vs nontreated tumor-bearing controls with P388/ADR cells.; type: functional, Mus musculus; how it was run: as §1
[6] = system: Lewis lung carcinoma cell line; test: Percent increase in life span of the drug treated tumor bearing animals vs nontreated tumor bearing controls was determined against LL (Lewis lung carcinoma model) cells;NA= not active; type: functional
How it was run: (§2)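 Groups of 6. Optimal dose is in mg/kg per day. ILSmax is the % lifespan increase over untreated tumor-bearing controls at the optimal dose; above 40% counted significant. Cures are 60-day survivors.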

P388 [7] = test: Optimal dose required to inhibit the P388 intraperitoneal administration.; type: functional, Mus musculus; set-up: unit: mg/kg/day
L1210 = test: Ability to inhibit the growth of leukemia L1210 cells in vitro.; type: functional, cell-based; conditions: Mus musculus
How it was run: (§3)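 Cultured leukemia L1210 or human colon tumor HCT-8 cells were exposed to drug for 40 h.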

P388 [8] = test: Percent increase in life span of the drug-treated tumor-bearing animals vs nontreated tumor-bearing controls with P388 leukemia cells.; type: functional, Mus musculus; how it was run: as §1
HCT-8 = test: Ability to inhibit the growth of human colon tumor HCT-8 cells in vitro.; type: functional, cell-based; how it was run: as §3
[9] = system: Lewis lung carcinoma cell line; test: Optimal dose to inhibit the LL (Lewis lung carcinoma model) cells in vivo after intraperitoneal administration.; type: functional, Mus musculus; set-up: unit: mg/kg/day
How it was run: (§4)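 Mice were inoculated iv with 10^6 Lewis lung carcinoma cells. OD is the optimal dose in mg/kg per day. Lifespan increase above 40% is significant, and long-term survival was scored at 60 days.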

P388 [10] = test: Percent increase in life span of the drug treated tumor bearing animals vs nontreated tumor bearing controls was determined against P388 leukemia cells; NA = not active; type: functional; conditions: Mus musculus
How it was run: (§5)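 Mice were inoculated ip with 10^6 P388 or ADR/P388 cells. OD is the optimal dose in mg/kg per day. ILSmax is the % lifespan increase over untreated tumor-bearing controls at the OD; above 20% is significant. Long-term survival was scored at 50 days.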

Mus musculus = organism: Mus musculus; test: Percent increase in life span of the drug treated tumor bearing animals vs nontreated tumor bearing controls was determined against P388/ADR cells;NA= not active; type: functional, organism-based; how it was run: as §5
[11] = system: Lewis lung carcinoma cell line; test: (§6) Optimal dose required to inhibit the LL (Lewis lung carcinoma model) cells in vivo administered intraperitoneally; NA= not active; type: functional, Mus musculus; how it was run: as §2
[12] = system: Lewis lung carcinoma cell line; test: Optimal dose required to inhibit the LL Lewis lung carcinoma model cells in vivo administered intraperitoneally; type: functional, Mus musculus; how it was run: as §4
[13] = system: Lewis lung carcinoma cell line; test: as §6; type: functional, Mus musculus; how it was run: as §4; remark: listed apart in the source

Structure (SMILES) | OD (P388 [1]) | Log K (Nucleic Acid) | Rm [2] | pKa [3] | OD (P388/ADR [4]) | Log K (poly[d(A-T)]) | ILS max (P388/ADR [5]) | ILS max ([6]; Mus musculus) | OD (P388 [7]) | IC50 (L1210) | ILS max (P388 [8]) | IC50 (HCT-8) | OD [9] | ILS max (P388 [10]) | ILS max (Mus musculus) | ILS max [11] | OD [12] | ILS max ([11]; Mus musculus) | ILS max [6] | OD [13]
CNc1cc(NP(=O)(OC)OC)ccc1Nc1c2ccccc2nc2ccccc12 | 13.3 | 6.82 | 0.32 | 8.09 |  |  |  |  |  |  |  |  |  |  |  |  |  |  |  | 
CNc1cc(NC(=O)OC)ccc1Nc1c2ccccc2nc2c(Cl)cccc12 |  |  | 0.42 |  | 45 | 6.3 | 22 | inactive | 30 | 906 nM | 30 | 4500 nM | 65 |  |  |  |  |  |  | 
CC(=O)Nc1ccc(Nc2c3ccccc3nc3ccccc23)c(N(C)C)c1 |  |  | 0.57 | 7.59 | 100 | 5.58 |  |  | 65 |  |  |  |  | inactive | inactive |  |  |  |  | 
CNc1cc(NC(=O)OC)ccc1Nc1c2ccccc2nc2ccccc12 |  |  | 0.51 | 7.95 | 45 | 6.35 | 50 |  | 30 | 284 nM | 132 | 290 nM |  |  |  | 112 | 30 |  |  | 
CNc1cc(NC(=O)OC)ccc1Nc1c2ccccc2nc2ccc(C)cc12 |  |  | 0.7 |  | 45 | 5.62 |  |  | 45 | 436 nM | 69 | 850 nM |  |  | inactive |  | 13.3 | inactive |  | 
CNc1cc(NC(=O)OC)ccc1Nc1c2ccccc2nc2cc(C)ccc12 |  |  | 0.78 |  | 13.3 | 6.72 |  |  | 8.9 | 152 nM | 105 | 270 nM |  |  | inactive |  |  |  | 58 | 8.9
